167 variants from the RNAGym collection of RNA variant scans (doi:10.1126/science.aae0568) can be followed below.

First the molecules themselves.
B1: tRNA (parent)
chain: GUUCCGUUGGCGUAAUGGUAACGCGUCUCCCUCCUAAGGAGAAGACUGCGGGUUCGAGUCCCGUACGGAACG

Variants at the floor of the assay were thinned out.

Variants of B1 are the subject of the series. Description: yeast fitness relative to wild type (ratio to wild type); higher = fitter; tRNA-Arg(CCU), competitive growth, 37 C, YPD. In a few lines: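 Changes in genotype frequencies gave Darwinian fitness relative to wild type. Frequencies were read by 100-nucleotide paired-end sequencing of gene amplicons before and after pooled Saccharomyces cerevisiae strains, carrying tRNA-Arg(CCU) gene variants at the native locus, were competed in YPD at 37°C for 24 hours in six replicates. A genotype was kept only with ≥ 100 starting reads, and estimates < 0.5 were set to 0.5.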
Turning to C33G G44A G56A A65G, the yeast fitness turned out to be 0.554.

C33A C34G G50A: the yeast fitness amounted to 0.517. Regarding C33A A36C A43U C46G C62G A69U, the yeast fitness was at most 0.5.

For the variant C33A U35G C49U A65U, the yeast fitness was at most 0.5. Take U32G C61A: the yeast fitness came out at 0.535. For C34G G44A C49A U53A A69U, the yeast fitness was at most 0.5. The value for C34A G41A C62U was at most 0.5; that for C33G A40U A70G was 0.545; that for C34A G52C G63C was 0.681. As to C34G C62G, the yeast fitness was determined as 0.559. With U32G C61U C66U, the yeast fitness worked out at 0.577. The value for C33G C60A C66G was at most 0.5; that for C34G A45U U53G A57G was 0.569. Consider C34G C62G C66G A69C, for which the yeast fitness is at most 0.5. Turning to C33U A37C G67U A69U, the yeast fitness was at most 0.5. The value for C34A A40U was 0.705; that for C34A A40G was 0.609.

Turning to C34G A42G C62U, the yeast fitness was found to be 0.589. The value for C34A A40C C61A was at most 0.5; that for C33G A65G was 0.734; that for C33A A70U was 0.655. The value for C34G A57G was 0.568.

As for C34G A57U, the yeast fitness was 0.523. With U32G G51A C55G, the yeast fitness was at most 0.5. The value for C34A C49A U59G C66U was at most 0.5; that for C33U G48A C60U U64G A65U A69C was 0.571; that for C33U G50A G52C A65C was 0.564. As to C34G C49G C61U A70C, the yeast fitness was at most 0.5.

For C33U C62U G63A, the yeast fitness is at most 0.5. Regarding C33U A36C U54C, the yeast fitness is at most 0.5. On to C34G G39A, for which the yeast fitness came to 0.703. To C34G G39C belongs 0.58; to C34G C49G U54A A57C G68A, at most 0.5. To C33U A43C G63C belongs at most 0.5; to C34A G52A C61G G63A, at most 0.5; to C34G C49G U54C C61U A69G, at most 0.5.

Regarding C34G G52A, the yeast fitness came out at 0.562. The value for C34G G52C was at most 0.5; that for U32G U59C C61A was at most 0.5; that for C34A A40C A42U was at most 0.5. To C33U G38A C46U belongs 0.562; to C33U A36C A37G U64C, at most 0.5. The value for U32G G39C G52C C61U was at most 0.5; that for C33G A45U G51C was at most 0.5; that for C33U A43G G52A was at most 0.5. In the case of C34A A45G A57U C66U, the yeast fitness is at most 0.5. C34G A37C G56A: the yeast fitness was found to be 0.527. Regarding C33U A42C G68U, the yeast fitness is 0.538. To C34G A45C belongs 0.569; to C34G A45G, 0.657.

Turning to C33G U47G G56A A57G A69U, the yeast fitness was at most 0.5. In the case of C33G A45U C46U G56C, the yeast fitness was at most 0.5. For U32G G56A G63C, the yeast fitness is at most 0.5. Turning to C34G C55U G63A, the yeast fitness is at most 0.5. To C34G G48C G67A belongs at most 0.5; to C33G A45G C55G G56C, at most 0.5. The value for U32G U35A G48A G63C A69G was 0.524. Take C33G A40G C66G: the yeast fitness came out at 0.698.

For the variant C34A C46U, the yeast fitness is 0.615.

Consider C34A C46A, for which the yeast fitness turned out to be 0.691. To C34A C46G belongs 0.693. In the case of C34G U35C, the yeast fitness came to 0.613. To C33G U35C U59A A69U belongs 0.657. With C33U G56A C61G C66U, the yeast fitness is at most 0.5. On to C34A G51A, for which the yeast fitness is 0.656.

As for C33G A42U A45G, the yeast fitness was at most 0.5. To C34A A57U U59A belongs at most 0.5. The value for C33G G51A A65C was 0.709; that for U32G C49G was 0.602.

C34G U54G: the yeast fitness was at most 0.5. C33U G52A: the yeast fitness was found to be 0.58. The value for C33G C60A was 0.715; that for C33G C60G was at most 0.5; that for C33G A37G A43C G58C was 0.547. To C33G A43G U59A belongs at most 0.5; to C33G G52A U64C C66U G67A, at most 0.5; to C33U C34A A43C G48A, at most 0.5.

For C34G A40C A43U, the yeast fitness is at most 0.5. For the variant C34A C60G A70C, the yeast fitness was at most 0.5. The value for C33U G51A A65U was at most 0.5. As for C34G A42U G44A A45C G48C U64A, the yeast fitness is at most 0.5.

With C34G A42G A43U, the yeast fitness is 0.635. Take C33A A37C: the yeast fitness is at most 0.5. Regarding C33A A37G, the yeast fitness amounted to 0.531. To C33U G39A A57G C66U belongs 0.557. To C33G C49A C55G G56C belongs 0.561. As for C33A A57G, the yeast fitness was 0.781. To C33A A57U belongs 0.564. As to C34A A70G, the yeast fitness came to 0.634.

On to C33A U54G A70C, for which the yeast fitness was at most 0.5. To C34G G41C belongs 0.617; to C34A A42U A45G, at most 0.5; to C33G A57U G68A A69U, at most 0.5. The value for C33U A43U C49G G50C C60G was at most 0.5.

Take C34A A40U G67A: the yeast fitness is at most 0.5. Turning to C33G G41A G50A, the yeast fitness was found to be 0.624.

Regarding C33U A57G C66U, the yeast fitness was at most 0.5. Regarding U32G C61U C66U A69G, the yeast fitness was at most 0.5. Turning to C34A A57C, the yeast fitness was at most 0.5. To C34A A57G belongs 0.715; to C33A G58C C62G U64G, at most 0.5; to C33G A36G, 0.699. To C33U C61A G63C A65G belongs 0.549; to C34G A42C G51C, 0.525. C33G G44A U47C A57G: the yeast fitness is at most 0.5.

For C33U A40G, the yeast fitness is 0.71. The value for C33G A40C C62G was at most 0.5; that for C34G U47G was 0.561; that for C34A A45C A70C was 0.701. For C34A A42U G68A, the yeast fitness is at most 0.5. The value for C33G A45U G56C was 0.637; that for C33U C49G G52C was 0.501; that for C33U A43U C49G G50C A65C was at most 0.5. With C33A G39C C49U U54A G68A, the yeast fitness was at most 0.5. To U32G G39C A43G G52C belongs 0.571. As to C33G U35C U59A, the yeast fitness is 0.594. C33U U35A: the yeast fitness was at most 0.5. The value for C33U U35C was 0.579. Turning to C33U A45U, the yeast fitness was 0.837. To C33G A40U G56A belongs at most 0.5; to C33A C34G C60A A70C, at most 0.5. C33A C61A C62U C66U: the yeast fitness came to 0.562. Take C34A G68U: the yeast fitness amounted to 0.647.

For the variant C34A G68C, the yeast fitness stood at 0.841.

Consider C33U U47A G63A, for which the yeast fitness is at most 0.5.

In the case of C33G A42C C66G A70G, the yeast fitness is at most 0.5.

For the variant C33G C34U G38C U47A, the yeast fitness was 0.517. To C33A A36U G63A belongs at most 0.5. To C34G A37U C49G belongs 0.576; to C34A A65U, 0.736.

Regarding C33A U54C C55G, the yeast fitness was at most 0.5. To C34A U53A belongs 0.541; to C34A U53C, 0.559. To C34A A37C belongs 0.713; to U32G G39C C49U G52C, at most 0.5; to C33U U47A, 0.829.

As for C34A G41C, the yeast fitness was determined as 0.757. C34G G68U: the yeast fitness turned out to be 0.638. Take C33G G38A: the yeast fitness came to 0.684. In the case of C34G A40G C46G C49A U59C, the yeast fitness came to 0.55. The value for C33G G52A was 0.582; that for C33G G39C C55A was at most 0.5.

For the variant C33U C55U A70U, the yeast fitness was found to be 0.627.

For the variant C34A A57U G67C, the yeast fitness was 0.605.

U32G G56C: the yeast fitness is at most 0.5. Consider C34G A43U C55U A57C C66A, for which the yeast fitness came to 0.639.

Take C34G A36C C55G: the yeast fitness was at most 0.5. To C33U G68C belongs 0.686. To C33U A43U C55U belongs at most 0.5. The value for C34A A37C G67C A69G was at most 0.5; that for C33G C34U A65U was 0.629.

Regarding C34G G48C, the yeast fitness is 0.519. The value for C33U A65U was 0.816; that for C34G A36U G58A was 0.605; that for C34G C55G U59C C60U G67U A70C was at most 0.5. Consider C33U C61U A69G, for which the yeast fitness is at most 0.5. The value for C33U A45U G68A was 0.67; that for C33G A42U C61G was at most 0.5; that for C33U A42C A70G was 0.75.

Take C33U G44C C49U: the yeast fitness came to 0.531.

Consider C34G A40G, for which the yeast fitness was determined as 0.642.

As for C34G G38A, the yeast fitness is 0.624.

As to C34G G38C, the yeast fitness worked out at 0.587.

In the case of C34A A43C A65C, the yeast fitness was at most 0.5. The value for C34A A45G G63C was 0.676; that for C34G G56A was 0.639; that for C33A U35C C46U C49U G52C C61U C66U A69U was 0.528.
